Measurements reported in ChEMBL document CHEMBL4270654, “Identification of DK419, a potent inhibitor of Wnt/β-catenin signaling and colorectal cancer growth” (Bioorg Med Chem, 2018).
Active and inactive are the calls of the source. No cut-off for these calls is given here.

How the values were obtained:
Homo sapiens [1] = species on record: Homo sapiens; assay: Inhibition of Wnt/beta-catenin signaling pathway in human HCT116 whole cell lysate harboring beta-catenin mutation assessed as reduction in cyclin D1 protein expression at 5 uM after 18 hrs by Western blot analysis
Outline: (§1)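 CCRC240, HCT116 or SW480 cells were grown to 50–70% confluency and exposed 18 h to 5 μM compound in DMSO. Whole-cell lysates were blotted for c-Myc, cyclin D1 and survivin. Hypotonic cytosolic fractions, syringe-dispersed and centrifuged 120 min, were blotted for β-catenin and Axin2. β-Actin served as loading control.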

Homo sapiens [2] = species on record: Homo sapiens; assay: Inhibition of Wnt/beta-catenin signaling pathway in human SW480 cells cytosol lysate harboring APC mutation assessed as reduction in beta-catenin protein expression at 5 uM after 18 hrs by Western blot analysis; format: cell-based; outline: as §1
Homo sapiens [3] = species on record: Homo sapiens; assay: Inhibition of Wnt/beta-catenin signaling pathway in human CRC240 whole cell lysate assessed as reduction in cyclin D1 protein expression at 5 uM after 18 hrs by Western blot analysis; outline: as §1
[4] = biological target: AMP-activated protein kinase, AMPK (Homo sapiens) (UniProt P54646+O43741+P54619+Q9UGJ0+Q9Y478+Q13131+Q9UGI9); assay: Induction of AMPK phosphorylation in human CCD-841-CoN cells at 0.1 to 10 uM after 2 hrs by Western blot analysis; format: cell-based
Outline: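 Colonic epithelial CCD841Co cells were seeded at 0.27 million per well on poly-D-lysine-coated wells and attached overnight. Medium was then switched to glucose-free DMEM with 2 mM pyruvate and 2 mM glutamine containing compound or DMSO. Whole-cell lysates were immunoblotted for phospho-Thr172 AMPK and total AMPK, with β-actin as loading control. Methods give 30 min exposure; legend gives 2 h.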

CCD-841CoN [5] = assay: Stimulation of mitochondrial respiration in human CCD-841-CoN cells assessed as increase in oxygen consumption rate at 1 uM in presence of rotenone and […] antimycin A by polarographic analysis; format: functional, cell-based
Outline: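 CCD841Co cells were plated at 8000 per well and attached overnight. OCR was measured on a Seahorse XFp analyzer under basal conditions after 1 μM compound or DMSO was added. This was followed by 1 μM oligomycin, 1 μM FCCP, then 0.5 μM rotenone plus antimycin A (Mito Stress Test). Data given as mean ± SD, n = 2.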

Homo sapiens [6] = species on record: Homo sapiens; assay: Inhibition of Wnt/beta-catenin signaling pathway in human HCT116 whole cell lysate harboring beta-catenin mutation assessed as reduction in c-Myc protein expression at 5 uM after 18 hrs by Western blot analysis; outline: as §1
DLD-1 = assay: Antiproliferative activity against human DLD1 cells after 72 hrs by colorimetric MTS assay; format: functional, cell-based; settings: DLD-1, 72 h
Outline: (§2)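 Cells plated at 5000 per well in their own media (Leibovitz's for SW948; McCoy's 5A for HT-29/HCT116; MEM for SW480; RPMI for CRC240/DLD-1) with 10% FBS. Exposed 72 h to compound, 0.001–10 μM or 0.04–10 μM, then colorimetric MTS read-out. […] CRC240 is a patient-derived xenograft line.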

Homo sapiens [7] = species on record: Homo sapiens; assay: Inhibition of Wnt/beta-catenin signaling pathway in human SW480 whole cell lysate harboring APC mutation assessed as reduction in cyclin D1 protein expression at 5 uM after 18 hrs by Western blot analysis; outline: as §1
Mus musculus [8] = assay: Toxicity in NOD/SCID mouse xenografted with human CRC240 cells assessed as change in body weight at 72 mg/kg, po administered 11 days and measured on day 4, 8 during compound dosing and day 11 post last dose; format: organism-based; settings: in vivo, 264 h
Outline: (§3)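 Minced CRC240 PDX tissue (150 mg/ml in PBS, 200 μl) implanted in flanks of NOD/SCID mice. At about 100 mm3 tumours, mice randomized and dosed orally once daily for 11 days. Vehicle: 10% 1-methyl-2-pyrrolidinone/90% PEG300, with dosing suspensions or solutions at […] or 0.2 mg/ml. Tumour size and body weight recorded on days 0, 4, 8 and 11. n = 3, two-tailed t-test versus vehicle.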

SW948 = assay: Antiproliferative activity against human SW948 cells after 72 hrs by colorimetric MTS assay; format: functional, cell-based; settings: SW948, 72 h; outline: as §2
[9] = Inhibition of Wnt3A-stimulated Wnt/beta-catenin pathway in HEK293 cells transfected with p8xTOPFlash, Renilla luciferase plasmid pRL-TK and pLKO.1 after 6 hrs by Dual topflash luciferase reporter assay; format: cell-based; settings: Homo sapiens, HEK293, 6 h
Outline: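 HEK293 cells stably carrying p8xTOPFlash, pRL-TK and pLKO.1 were grown overnight to confluence in MEM/10% FBS with 1 μg/ml puromycin. Wnt-3A conditioned medium (from L Wnt-3A cells) containing compound (0.04–10 μM) or DMSO was added for 6 h. Dual-luciferase was read, with the Wnt3A+DMSO signal set as 100%.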

HT-29 = assay: Antiproliferative activity against human HT-29 cells after 72 hrs by colorimetric MTS assay; format: functional, cell-based; settings: HT-29, 72 h; outline: as §2
[10] = AUC (0 to 24 hrs) in NOD/SCID mouse at 200 mg/kg, po by LC-MS/MS-based non-compartmental extravascular input analysis; format: ADME, organism-based; design: time < 24 hr, dose 200 mg/kg, route oral; settings: in vivo
[11] = Antiproliferative activity against human CRC240 cells after 72 hrs by colorimetric MTS assay; format: functional, cell-based; outline: as §2
Homo sapiens [12] = species on record: Homo sapiens; assay: Inhibition of Wnt/beta-catenin signaling pathway in human SW480 cells cytosol lysate harboring APC mutation assessed as reduction in Axin2 protein expression at 5 uM after 18 hrs by Western blot analysis; format: cell-based; outline: as §1
CCD-841CoN [13] = assay: Stimulation of mitochondrial respiration in human CCD-841-CoN cells assessed as increase in oxygen consumption rate at 1 uM under basal conditions by polarographic analysis
Homo sapiens [14] = species on record: Homo sapiens; assay: Inhibition of Wnt/beta-catenin signaling pathway in human CRC240 cells cytosol lysate assessed as reduction in beta-catenin protein expression at 5 uM after 18 hrs by Western blot analysis; format: cell-based; outline: as §1
HCT-116 = assay: Antiproliferative activity against human HCT116 cells after 72 hrs by colorimetric MTS assay; format: functional, cell-based; settings: HCT-116, 72 h; outline: as §2
Homo sapiens [15] = species on record: Homo sapiens; assay: Inhibition of Wnt/beta-catenin signaling pathway in human SW480 whole cell lysate harboring APC mutation assessed as reduction in c-Myc protein expression at 5 uM after 18 hrs by Western blot analysis; outline: as §1
Homo sapiens [16] = species on record: Homo sapiens; assay: Inhibition of Wnt/beta-catenin signaling pathway in human HCT116 cells cytosol lysate harboring beta-catenin mutation assessed as reduction in beta-catenin protein expression at 5 uM after 18 hrs by Western blot analysis; format: cell-based; outline: as §1
Homo sapiens [17] = species on record: Homo sapiens; assay: Inhibition of Wnt/beta-catenin signaling pathway in human HCT116 whole cell lysate harboring beta-catenin mutation assessed as reduction in survivin protein expression at 5 uM after 18 hrs by Western blot analysis; outline: as §1
Homo sapiens [18] = species on record: Homo sapiens; assay: Inhibition of Wnt/beta-catenin signaling pathway in human HCT116 cells cytosol lysate harboring beta-catenin mutation assessed as reduction in Axin2 protein expression at 5 uM after 18 hrs by Western blot analysis; format: cell-based; outline: as §1
[19] = AUC (0 to infinity) in NOD/SCID mouse at 200 mg/kg, po by LC-MS/MS-based non-compartmental extravascular input analysis; format: ADME, organism-based; design: dose 200 mg/kg, time infinity, route oral; settings: in vivo
[20] = biological target: Frizzled-1 (Homo sapiens) (UniProt Q9UP38); assay: Induction of GFP-tagged Fzd1 (unknown origin) internalization expressed in human U2OS cells at 12.5 after 6 hrs by confocal microscopic method; format: functional, cell-based
Chain of Frizzled-1 (Homo sapiens) (Q9UP38 70-647 limits assumed): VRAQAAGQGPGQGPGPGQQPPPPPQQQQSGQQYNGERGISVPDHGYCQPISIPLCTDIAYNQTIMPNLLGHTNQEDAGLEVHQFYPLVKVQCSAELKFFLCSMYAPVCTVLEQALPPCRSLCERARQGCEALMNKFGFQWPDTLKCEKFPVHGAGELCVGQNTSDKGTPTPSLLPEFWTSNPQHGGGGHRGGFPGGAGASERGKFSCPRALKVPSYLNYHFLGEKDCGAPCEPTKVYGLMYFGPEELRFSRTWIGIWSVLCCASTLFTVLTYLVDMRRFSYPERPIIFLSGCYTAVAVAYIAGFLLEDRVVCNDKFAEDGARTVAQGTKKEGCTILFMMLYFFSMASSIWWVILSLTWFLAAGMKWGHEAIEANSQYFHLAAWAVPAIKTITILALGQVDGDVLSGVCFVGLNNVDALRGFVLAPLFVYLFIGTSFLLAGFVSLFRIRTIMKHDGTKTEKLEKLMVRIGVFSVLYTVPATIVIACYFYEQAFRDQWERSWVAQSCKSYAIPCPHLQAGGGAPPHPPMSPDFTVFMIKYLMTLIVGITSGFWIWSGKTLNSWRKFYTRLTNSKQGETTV
Outline: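 U2OS cells stably expressing Fzd1-GFP were grown 24 h in confocal dishes and then treated 6 h at 37 °C with 12.5 μM compound, DMSO as control. Cells were fixed in 4% paraformaldehyde and imaged by confocal microscopy (488 nm excitation). Internalization was scored as intracellular green punctate vesicles.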

SW480 = assay: Antiproliferative activity against human SW480 cells after 72 hrs by colorimetric MTS assay; format: functional, cell-based; settings: SW480, 72 h; outline: as §2
Homo sapiens [21] = species on record: Homo sapiens; assay: Inhibition of Wnt/beta-catenin signaling pathway in human CRC240 cells cytosol lysate assessed as reduction in Axin2 protein expression at 5 uM after 18 hrs by Western blot analysis; format: cell-based; outline: as §1
Mus musculus [22] = assay: Apparent volume of distribution in NOD/SCID mouse at 200 mg/kg, po by LC-MS/MS-based non-compartmental extravascular input analysis; format: ADME, organism-based; settings: in vivo
Homo sapiens [23] = species on record: Homo sapiens; assay: Inhibition of Wnt/beta-catenin signaling pathway in human SW480 whole cell lysate harboring APC mutation assessed as reduction in survivin protein expression at 5 uM after 18 hrs by Western blot analysis; outline: as §1
[24] = MRT in NOD/SCID mouse at 200 mg/kg, po by LC-MS/MS-based non-compartmental extravascular input analysis; format: ADME, organism-based; settings: in vivo
Mus musculus [25] = assay: Dose normalized AUC (0 to infinity) in NOD/SCID mouse at 200 mg/kg, po by LC-MS/MS-based non-compartmental extravascular input analysis; format: ADME, organism-based; settings: in vivo
Homo sapiens [26] = species on record: Homo sapiens; assay: Inhibition of Wnt/beta-catenin signaling pathway in human CRC240 whole cell lysate assessed as reduction in c-Myc protein expression at 5 uM after 18 hrs by Western blot analysis; outline: as §1
Homo sapiens [27] = species on record: Homo sapiens; assay: Inhibition of Wnt/beta-catenin signaling pathway in human CRC240 whole cell lysate assessed as reduction in survivin protein expression at 5 uM after 18 hrs by Western blot analysis; outline: as §1
Homo sapiens [28] = assay: Antitumor activity against human CRC240 cells xenografted in NOD/SCID mouse at 72 mg/kg, po administered 11 days and measured on day 4, 8 during compound dosing and day 11 post last dose; format: functional, organism-based; outline: as §3

inhibition (Homo sapiens [1]): Active | inhibition (Homo sapiens [3]): Active | Activity [4]: Active | inhibition (Homo sapiens [6]): Active | IC50 (DLD-1): 2390 nM | inhibition (Homo sapiens [7]): Active | IC50 (SW948): 110 nM | IC50 [9]: 450 nM | IC50 (HT-29): 130 nM | AUC(0-t) at 24 h [10]: 1010 ng·h/mL | IC50 (HCT-116): 410 nM | inhibition (Homo sapiens [15]): Active | AUC(0-inf) [19]: 1020 ng·h/mL | Activity [20]: Active | IC50 (SW480): 980 nM | Vz (Mus musculus [22]): 0.9 L/kg | MRT [24]: 6.8 h | AUC/dose (Mus musculus [25]): 0.005 µg·h/mL | inhibition (Homo sapiens [26]): Active
Structure (SMILES): O=C(Nc1ccc([N+](=O)[O-])cc1Cl)c1cc(Cl)ccc1O [NICLOSAMIDE]
inhibition (Homo sapiens [2]): Active | Activity (CCD-841CoN [5]): inactive | Activity (Mus musculus [8]): Non-Toxic | IC50 [11]: 890 nM | inhibition (Homo sapiens [12]): Active | Activity (CCD-841CoN [13]): Active | inhibition (Homo sapiens [14]): Active | inhibition (Homo sapiens [16]): Active | inhibition (Homo sapiens [17]): Active | inhibition (Homo sapiens [18]): Active | inhibition (Homo sapiens [21]): Active | inhibition (Homo sapiens [23]): Active | inhibition (Homo sapiens [27]): Active | Activity (Homo sapiens [28]): Active
